# Active and inactive are the calls of the source. The rule behind the calls is not given here.
# Legend:
# Staphylococcus aureus [1] = assay: Antibacterial activity against Ciprofloxacin-sensitive Staphylococcus aureus […] by Alamar blue staining based analysis; format: functional
# Staphylococcus aureus [2] = assay: Antibacterial activity against Staphylococcus aureus SA-K2191 overexpressing MsrA by Alamar blue staining based analysis; format: functional
# Staphylococcus aureus [3] = assay: Disruption of pre-formed biofilms of methicillin-resistant Staphylococcus aureus ATCC 15187 at 4 to 6 times MIC incubated for 24 hrs by absorbance based method relative to control; format: functional
# Staphylococcus aureus [4] = assay: Inhibition of biofilm formation of Staphylococcus aureus ATCC 29213 at 0.5 times MIC incubated for 27 hrs by absorbance based method; format: functional, organism-based
# Staphylococcus aureus [5] = assay: Disruption of cell membrane integrity in Staphylococcus aureus ATCC 29213 assessed as red fluorescence at 2 times MIC incubated for 2.5 hrs by DAPI/PI staining based fluorescence microscopy; format: functional, organism-based
# How it was run: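 Bacteria treated at 1× and 2× MIC, with vancomycin 2× MIC as control and an untreated blank; stained with DAPI (all cells) and propidium iodide (membrane-damaged cells); imaged by fluorescence microscopy, red PI signal taken as membrane damage.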
# Staphylococcus aureus [6] = assay: Antibacterial activity against methicillin-resistant Staphylococcus aureus ATCC 15187 infected in male […] mouse assessed as reduction in bacterial load in kidney at 50 mg/kg measured after 24 hrs by colony counting method; format: functional, organism-based
# How it was run: (§1)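 Mouse peritonitis model: 0.1 ml MRSA suspension (10^8 CFU ml−1) given intraperitoneally; treatment intraperitoneal at 50 or 100 mg kg−1 at 2 and 5 h post-infection, with saline and vancomycin (50 mg kg−1) controls; killed at 24 h; kidney and lung homogenates plated on Mueller–Hinton agar with 20 μg ml−1 ciprofloxacin, 24 h; CFU ml−1; unpaired t-test.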
# Staphylococcus aureus [7] = assay: Induction of morphological disruption in methicillin-resistant Staphylococcus aureus ATCC 15187 at 1 to 2 times MIC incubated for 2 to 6 hrs by SEM analysis; format: functional, organism-based; conditions: time 2-6 hrs
# How it was run: (§2)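 Bacteria incubated for 2 h and 6 h at 1×, 2× and 4× MIC, with vancomycin and daptomycin at 1× and 2× MIC and untreated cells; cell morphology imaged by scanning electron microscopy.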
# Staphylococcus aureus [8] = assay: Antibacterial activity against Staphylococcus aureus SA-1199B overexpressing NorA by Alamar blue staining based analysis; format: functional
# Staphylococcus aureus [9] = assay: Disruption of pre-formed biofilms of Staphylococcus aureus ATCC 29213 at 4 to 6 times MIC incubated for 24 hrs by absorbance based method relative to control; format: functional
# Staphylococcus aureus [10] = assay: Induction of morphological disruption in Staphylococcus aureus ATCC 29213 at 1 to 2 times MIC incubated for 2 to 6 hrs by SEM analysis; format: functional, organism-based; conditions: time 2-6 hrs; how it was run: as §2
# Staphylococcus aureus [11] = assay: Antibacterial activity against Staphylococcus aureus SA-K2192 overexpressing TetK by Alamar blue staining based analysis; format: functional
# Staphylococcus aureus [12] = assay: Antibacterial activity against methicillin-resistant Staphylococcus aureus ATCC 15187 infected in male […] mouse assessed as reduction in bacterial load in lung at 50 mg/kg measured after 24 hrs by colony counting method; format: functional, organism-based; how it was run: as §1
# Staphylococcus aureus [13] = assay: Inhibition of biofilm formation of methicillin-resistant Staphylococcus aureus ATCC 15187 at 0.5 times MIC incubated for 27 hrs by absorbance based method; format: functional, organism-based
# Staphylococcus aureus [14] = assay: Antibacterial activity against Staphylococcus aureus ATCC 29213 incubated for 24 hrs by Alamar blue staining based microdilution method; format: functional
Compound,MIC (Staphylococcus aureus [1]) [µg/mL],MIC (Staphylococcus aureus [2]) [µg/mL],Activity (Staphylococcus aureus [3]) [%],inhibition (Staphylococcus aureus [4]),Activity (Staphylococcus aureus [5]),Activity (Staphylococcus aureus [6]),Activity (Staphylococcus aureus [7]),MIC (Staphylococcus aureus [8]) [µg/mL],Activity (Staphylococcus aureus [9]) [%],Activity (Staphylococcus aureus [10]),MIC (Staphylococcus aureus [11]) [µg/mL],Activity (Staphylococcus aureus [12]),inhibition (Staphylococcus aureus [13]),MIC (Staphylococcus aureus [14]) [µg/mL]
CN[C@H](CC(C)C)C(=O)N[C@H]1C(=O)N[C@@H](CC(N)=O)C(=O)N[C@H]2C(=O)N[C@H]3C(=O)N[C@H](C(=O)N[C@H](C(=O)O)c4cc(O)cc(O)c4-c4cc3ccc4O)[C@H](O)c3ccc(c(Cl)c3)Oc3cc2cc(c3O[C@@H]2O[C@H](CO)[C@@H](O)[C@H](O)[C@H]2O[C@H]2C[C@](C)(N)[C@H](O)[C@H](C)O2)Oc2ccc(cc2Cl)[C@H]1O [VANCOMYCIN],0.25,0.25,40,inactive,Active,Active,Active,0.25,40,Active,0.56,Active,inactive,–
CCCCCCCCCC(=O)N[C@@H](Cc1c[nH]c2ccccc12)C(=O)N[C@@H](CC(N)=O)C(=O)N[C@@H](CC(=O)O)C(=O)N[C@@H]1C(=O)NCC(=O)N[C@@H](CCCN)C(=O)N[C@@H](CC(=O)O)C(=O)N[C@H](C)C(=O)N[C@@H](CC(=O)O)C(=O)NCC(=O)N[C@H](CO)C(=O)N[C@@H]([C@@H](C)CC(=O)O)C(=O)N[C@@H](CC(=O)c2ccccc2N)C(=O)O[C@@H]1C,–,–,–,–,–,–,Active,–,–,Active,–,–,–,–
O=C(O)c1cn(C2CC2)c2cc(N3CCNCC3)c(F)cc2c1=O [CIPROFLOXACIN],0.25,4.14,–,–,–,–,–,4.14,–,–,0.25,–,–,0.25

# Reference: ChEMBL document CHEMBL6182837, “Discovery and biological evaluation of nitrofuranyl-pyrazolopyrimidine hybrid conjugates as potent antimicrobial agents targeting Staphylococcus aureus and methicillin-resistant S. aureus” (RSC Med Chem, 2025)
